For experiment [1], the species on record is Cavia porcellus. The experiment is described as follows: Parasympatholytic activity was assessed from the ability to inhibit electrically stimulated contraction of isolated guinea pig ileum at 4 mg/L of base. Format: functional. A digest of the protocol:
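Electrically stimulated isolated guinea pig ileum, in which tension arises from stimulated acetylcholine release from postganglionic parasympathetic nerve terminals. After about 60 min equilibration, contractile tension was measured just before and during the steady-state response to test drug at 4 mg/L, calculated as free base.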

In experiment [2] the test system is Canis familiaris. The experiment is described as follows: Evaluated for ouabain-induced arrhythmia in anesthetized adult male mongrel dogs. Administered intravenously. Format: functional, Canis lupus familiaris. A digest of the protocol: (§1)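 Adult male mongrel dogs (10–17 kg) anesthetized with pentobarbital (30 mg/kg iv) and intubated with spontaneous respiration. ECG lead II recorded. Ouabain given iv as boluses: 40 μg/kg, then 20 μg/kg at 30 min, then 10 μg/kg every 15 min until a stable ventricular arrhythmia (>95% ectopic ventricular complexes). Test drug given iv, doses calculated as free base.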

Experiment [3] deals with Canis familiaris. The experiment in a line: Compound was evaluated for ouabain-induced arrhythmia in anesthetized adult male mongrel dogs. Both ouabain and compound are administered intravenously; NA means not effective. Format: functional, organism-based. The note with it: Canis lupus familiaris. The gist of the method:
as §1

Experiment [4] is filed under the species Cavia porcellus. The experiment in a line: Anticholinergic activity is assessed in guinea pig ileum at 30 uM. As to conditions: read-out: pA2 (converted).
Experiment [5] is filed under the species Cavia porcellus. The experiment is described as follows: Anticholinergic activity is assessed in guinea pig ileum at 10 uM. The note with it: read-out: pA2 (converted). Format: functional. The gist of the method: (§2)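 Isolated guinea pig ileum contracted with methacholine. Tissue washed between increasing methacholine concentrations. A single antagonist dose was given 15 min before each methacholine concentration. Methacholine EC50 (50% of maximal response) was found per muscle with and without antagonist. pA2 = −log KB, where KB = [antagonist]/((EC50 with/EC50 without) − 1). Doses calculated as free base.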

Experiment [6] is filed under the species Cavia porcellus. The experiment in a line: Anticholinergic activity is assessed in guinea pig ileum at 50 uM. Format: functional. As to conditions: read-out: pA2 (converted). A digest of the protocol:
as §2

The species entered for experiment [7] is Cavia porcellus. The experiment in a line: Anticholinergic activity is assessed in guinea pig ileum at 30 uM. Format: functional, organism-based. As to conditions: read-out: pA2 (converted). The gist of the method:
as §2

Experiment [8] concerns Canis familiaris. The experiment in a line: Compound was evaluated for ouabain-induced arrhythmia in anesthetized adult male mongrel dogs. Both ouabain and compound are administered intravenously; NA = inactive up to 30 mg/kg. Format: functional, organism-based. Also on record: dose 30 mg/kg. As to conditions: Canis lupus familiaris. A digest of the protocol: as §1

Each structure is given as a SMILES string. Active and inactive are the calls of the source. No cut-off for these calls is given here.

What is called Inhibition is how much of the control response was suppressed. A high value points to a response far below the control.

As to `COc1ccc(C(=O)Nc2cc(CN3CCCC3)c(O)c(CN3CCCC3)c2)cc1`, in the experiment listed under Cavia porcellus [1], the Inhibition was 24%. In addition, the Dose in the experiment on Canis familiaris [2] is 7.3 mg/kg.
The corresponding values for `O=C(Nc1cc(CN2CCCC2)c(O)c(CN2CCCC2)c1)c1ccc(Cl)cc1` are 49% and 1.5 mg/kg.
Taken in the same sequence, the figures for `Cl.Cl.O=C(NCc1cc(CN2CCCC2)c(O)c(CN2CCCC2)c1)c1cccc(C(F)(F)F)c1` were 72% and 5.5 mg/kg.
The molecule `Cl.Cl.O=C(Nc1cc(CN2CCCC2)c(O)c(CN2CCCC2)c1)c1ccc(Cl)cc1Cl` displayed an Inhibition in the experiment listed under Cavia porcellus [1] of 11%. The DOSE result in the experiment on Canis familiaris [3] is “Not effective”.
Molecule `O=C(NCc1cc(CN2CCCC2)c(O)c(CN2CCCC2)c1)c1ccccc1` showed an Inhibition in the experiment filed under Cavia porcellus [1] of 34%. The Dose in the experiment with Canis familiaris [2] was determined as 3 mg/kg.
On to `O=C(Nc1cc(CN2CCCC2)c(O)c(CN2CCCC2)c1)c1ccccc1`, for which, in the experiment filed under Cavia porcellus [1], the Inhibition was determined as 30%. For the same molecule, the Kb in the experiment filed under Cavia porcellus [4] is 10 µM. Besides, the Dose in the experiment with Canis familiaris [2] was determined as 3.4 mg/kg.
`Cc1ccc(C(=O)Nc2cc(CN3CCCC3)c(O)c(CN3CCCC3)c2)s1`: in the experiment on Canis familiaris [2], the Dose was 4.3 mg/kg.
In the experiment listed under Cavia porcellus [1], `C=C[C@H]1CN2CC[C@H]1C[C@@H]2[C@@H](O)c1ccnc2ccc(OC)cc12` [QUINIDINE] had an Inhibition of 62%. Moreover, the Kb in the experiment listed under Cavia porcellus [5] is 1 µM. Further, in the experiment on Canis familiaris [2], the Dose is 10.5 mg/kg.
Molecule `Cl.Cl.O=C(NCc1cc(CN2CCCC2)c(O)c(CN2CCCC2)c1)c1ccc(Cl)cc1` gave an Inhibition in the experiment filed under Cavia porcellus [1] of 56%. The Dose in the experiment with Canis familiaris [2] worked out at 3.7 mg/kg.
The corresponding values for `Cc1cccc(C(=O)Nc2cc(CN3CCCC3)c(O)c(CN3CCCC3)c2)c1.Cl.Cl` are 32% and 5.2 mg/kg.
The corresponding values for `Cl.Cl.O=C(NCc1cc(CN2CCCC2)c(O)c(CN2CCCC2)c1)c1ccccc1C(F)(F)F` are 8% and 1.9 mg/kg.
The corresponding values for `CCN(CC)CCNC(=O)c1ccc(N)cc1` [PROCAINAMIDE] are 0% and 29 mg/kg.
In turn, `O=C(Cc1cccs1)Nc1cc(CN2CCCC2)c(O)c(CN2CCCC2)c1` returned an Inhibition in the experiment listed under Cavia porcellus [1] of 13%. In the experiment with Canis familiaris [3], the DOSE entry was “Not effective”.
`Cc1ccc(C(=O)Nc2cc(CN3CCCC3)c(O)c(CN3CCCC3)c2)cc1` came in with an Inhibition in the experiment listed under Cavia porcellus [1] of 22%. In the experiment with Canis familiaris [2], the Dose is 3 mg/kg.
The corresponding values for `COc1ccccc1C(=O)Nc1cc(CN2CCCC2)c(O)c(CN2CCCC2)c1.Cl.Cl` are 31% and 3 mg/kg.
In the case of `O=C(Nc1cc(CN2CCCC2)c(O)c(CN2CCCC2)c1)c1cc(Br)sc1Br`, in the experiment with Canis familiaris [2], the Dose turned out to be 4.3 mg/kg.
Regarding `Cl.Cl.O=C(Nc1cc(CN2CCCC2)c(O)c(CN2CCCC2)c1)c1ccccc1C(F)(F)F`, in the experiment filed under Cavia porcellus [1], the Inhibition came out at 0%. For the same molecule, in the experiment filed under Cavia porcellus [6], the Kb is 17.4 µM. This molecule had a Dose with Canis familiaris [2] of 6.5 mg/kg.
In the case of `CC(C)N(CCC(C(N)=O)(c1ccccc1)c1ccccn1)C(C)C` (stereo not given) [DISOPYRAMIDE], the Inhibition in the experiment listed under Cavia porcellus [1] amounted to 81%. Moreover, in the experiment listed under Cavia porcellus [4], the Kb is 0.363 µM. The same molecule had a Dose with Canis familiaris [2] of 4.4 mg/kg.
Consider `Cc1ccsc1C(=O)Nc1cc(CN2CCCC2)c(O)c(CN2CCCC2)c1`, for which, in the experiment on Canis familiaris [2], the Dose is 1.6 mg/kg.
In the experiment filed under Cavia porcellus [1], `Cl.Cl.O=C(NCc1cc(CN2CCCC2)c(O)c(CN2CCCC2)c1)c1ccc(C(F)(F)F)cc1` had an Inhibition of 50%. Also, the Dose with Canis familiaris [2] was determined as 4.5 mg/kg.
The corresponding values for `Oc1c(CN2CCCC2)cc(Nc2ncnc3ccccc23)cc1CN1CCCC1` [CHANGROLIN] are 43% and 5.5 mg/kg.
Taken in the same sequence, the figures for `Cl.O=C(Nc1cc(CN2CCCC2)c(O)c(CN2CCCC2)c1)c1cccc(C(F)(F)F)c1` were 62% and 2.3 mg/kg.
The molecule `Cc1ccccc1C(=O)Nc1cc(CN2CCCC2)c(O)c(CN2CCCC2)c1.Cl.Cl` displayed an Inhibition in the experiment listed under Cavia porcellus [1] of 9%. In addition, in the experiment listed under Cavia porcellus [7], the Kb is 19.5 µM. In the experiment with Canis familiaris [2], this molecule yielded a Dose of 2.7 mg/kg.
`O=C(Nc1cc(CN2CCCC2)c(O)c(CN2CCCC2)c1)c1ccccc1Cl` had an Inhibition in the experiment filed under Cavia porcellus [1] of 0%. Further, the Kb in the experiment listed under Cavia porcellus [6] was 7.59 µM. The Dose with Canis familiaris [2] is 5 mg/kg.
In the experiment filed under Cavia porcellus [1], `O=C(Nc1cc(CN2CCCC2)c(O)c(CN2CCCC2)c1)c1ccc(C(F)(F)F)cc1` yielded an Inhibition of 42%. Besides, the Dose with Canis familiaris [2] was determined as 5.3 mg/kg.
For the molecule `Cc1cccc(C)c1C(=O)Nc1cc(CN2CCCC2)c(O)c(CN2CCCC2)c1.Cl.Cl`, the Inhibition in the experiment filed under Cavia porcellus [1] is on record as 15%. Moreover, in the experiment listed under Cavia porcellus [6], the Kb was 5.5 µM. The molecule further displayed a Dose with Canis familiaris [2] of 3.2 mg/kg.
Taken in the same sequence, the figures for `Cl.Cl.O=C(NCc1cc(CN2CCCC2)c(O)c(CN2CCCC2)c1)c1ccccc1Cl` were 19%, 12 µM and 2.5 mg/kg.
In the case of `Cl.Cl.O=C(Nc1cc(CN2CCCC2)c(O)c(CN2CCCC2)c1)c1cccc(Cl)c1`, the Inhibition in the experiment filed under Cavia porcellus [1] turned out to be 37%. The molecule further registered a Dose in the experiment on Canis familiaris [2] of 3.8 mg/kg.
Taken in the same sequence, the figures for `Nc1ccc(C(=O)Nc2cc(CN3CCCC3)c(O)c(CN3CCCC3)c2)cc1` were 0% and 4.5 mg/kg.
The corresponding values for `Cl.Cl.O=C(NCc1cc(CN2CCCC2)c(O)c(CN2CCCC2)c1)c1cccc(Cl)c1` are 78% and 9 mg/kg.
`Cl.Cl.O=C(Nc1cc(CN2CCCC2)c(O)c(CN2CCCC2)c1)c1c(Cl)cccc1Cl` returned an Inhibition in the experiment listed under Cavia porcellus [1] of 14%. In addition, the Kb in the experiment listed under Cavia porcellus [6] is 4.68 µM. For the same molecule, the Dose in the experiment on Canis familiaris [2] amounted to 4.6 mg/kg.
Regarding `O=C(Nc1cc(CN2CCCC2)c(O)c(CN2CCCC2)c1)c1ccc([N+](=O)[O-])cc1`, the Inhibition in the experiment filed under Cavia porcellus [1] is reported as 24%. The Dose in the experiment with Canis familiaris [2] came out at 11 mg/kg.
Consider `COc1cc(C(=O)Nc2cc(CN3CCCC3)c(O)c(CN3CCCC3)c2)cc(OC)c1OC.Cl.Cl`, for which, in the experiment listed under Cavia porcellus [1], the Inhibition is recorded as 6%. Besides, the DOSE entry in the experiment with Canis familiaris [8] is “inactive”.
Turning to `O=C(Nc1cc(CN2CCCC2)c(O)c(CN2CCCC2)c1)c1cccs1`, the Inhibition in the experiment filed under Cavia porcellus [1] came out at 44%. In the experiment listed under Cavia porcellus [7], the Kb was 15.8 µM. For the same molecule, the Dose with Canis familiaris [2] amounted to 2 mg/kg.
